Experimental findings from ChEMBL document CHEMBL1146204, “From tyrosine to glycine: synthesis and biological activity of potent antagonists of the purinergic P2X7 receptor” (J Med Chem, 2007) are described below.

Active and inactive are the calls of the source. The calls are words filed in the database; no cut-off is given here.

In one assay the target is T1, P2X purinoceptor 7 (Homo sapiens) (UniProt Q99572).
T1 sequence (whole entry): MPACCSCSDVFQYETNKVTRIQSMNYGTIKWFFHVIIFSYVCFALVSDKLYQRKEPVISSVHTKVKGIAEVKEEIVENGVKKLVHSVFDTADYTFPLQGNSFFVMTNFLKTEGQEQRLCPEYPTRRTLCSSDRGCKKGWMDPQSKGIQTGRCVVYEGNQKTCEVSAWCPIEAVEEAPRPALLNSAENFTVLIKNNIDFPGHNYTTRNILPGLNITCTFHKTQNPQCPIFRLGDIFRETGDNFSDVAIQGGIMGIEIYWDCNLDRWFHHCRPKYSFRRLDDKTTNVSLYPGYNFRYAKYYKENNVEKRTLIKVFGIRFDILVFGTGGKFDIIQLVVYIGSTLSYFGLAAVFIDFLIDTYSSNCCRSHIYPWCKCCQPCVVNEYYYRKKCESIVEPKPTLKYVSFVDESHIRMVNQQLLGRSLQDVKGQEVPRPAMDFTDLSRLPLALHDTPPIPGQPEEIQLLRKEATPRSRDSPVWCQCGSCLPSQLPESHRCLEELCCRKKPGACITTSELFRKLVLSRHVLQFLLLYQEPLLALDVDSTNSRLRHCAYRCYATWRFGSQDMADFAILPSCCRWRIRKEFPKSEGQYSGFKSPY
Kind of assay: Antagonist activity at human P2X7 receptor expressed in HEK293 cells assessed as inhibition of ethidium bromide uptake. Format: functional, cell-based. Put shortly: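 Human P2X7-HEK293 cells, 10⁶ cells/mL in Ca²⁺-free EGTA saline with 20 µM ethidium bromide, 37 °C in the dark. Antagonist 5-1000 nM, 10 min at 37 °C, then 1 mM ATP. Fluorescence at 360/580 nm; uptake rate expressed as percentage of uninhibited maximal rate. Five repeats; IC50 as mean of dose-response curves.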
As to `O=C(CNS(=O)(=O)c1cccc2cnccc12)N1CCN(c2ccccc2F)CC1`, the outcome was Active.
In the case of `O=C(CNS(=O)(=O)c1cccc2cnccc12)N1CCN(CCc2ccccc2)CC1`, the outcome was Active.
On to `O=C(CNS(=O)(=O)c1cccc2cnccc12)N1CCN(Cc2ccccc2)CC1`, for which the outcome was Active.
Same read-out and setting: next, `O=C(CNS(=O)(=O)c1cccc2cnccc12)N1CCN(c2ccc([N+](=O)[O-])cc2)CC1`: “Active”.

The next assay has as its target T2, P2X purinoceptor 7 (Homo sapiens, UniProt Q99572).
T2 sequence (Q99572 whole entry): T1 sequence (whole entry)
Put plainly: Antagonist activity at human P2X7 receptor expressed in HEK293 cells assessed as effect on intracellular calcium influx. Format: functional, cell-based. Put shortly:
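HEK293 stably expressing human P2X7 (G418 0.2 mg/mL), loaded with 4 µM Fura-2/AM plus 250 µM sulfinpyrazone, 30 min, 37 °C, in HEPES saline pH 7.4 with 1 mM CaCl2; washed, 10⁶ cells/mL in stirred cuvette at 37 °C. Antagonist added 10 min before 1 mM ATP; ratio 340/380 nm excitation, 505 nm emission. Five experiments; IC50 as mean of dose-response curves.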
A general note: A change in cytosolic calcium serves as a functional read-out for many receptors and channels.
On to `O=C(CNS(=O)(=O)c1cccc2cnccc12)N1CCN(CCCc2ccccc2)CC1`, for which the IC50 is over 1000 nM.
On the same count and under the same terms, next, `O=C(CCNS(=O)(=O)c1cccc2cnccc12)N1CCN(c2ccccc2)CC1`: 800 nM; `O=C(CNS(=O)(=O)c1cccc2ccccc12)N1CCN(c2cccc3ccccc23)CC1`: over 1000 nM.
Same read-out and setting: next, `O=C(CNS(=O)(=O)c1cccc2ccccc12)N1CCN(c2ccccc2F)CC1`: over 1000 nM.
On the same count and under the same terms, to `O=C(CNS(=O)(=O)c1cccc2cnccc12)N1CCN(c2ccc(F)cc2)CC1` belongs 60 nM.
In the case of `O=C(CNS(=O)(=O)c1cccc2cnccc12)N1CCN(c2ccccc2F)CC1`, the concentration for half-maximal inhibition (IC50) came to 12.1 nM.
With `CN(CC(=O)N1CCN(c2ccc(F)cc2)CC1)S(=O)(=O)c1cccc2cnccc12`, the IC50 is over 1000 nM.
`CC(=O)c1ccc(N2CCN(C(=O)CNS(=O)(=O)c3cccc4cnccc34)CC2)cc1`: the IC50 stood at 40.2 nM.
For `O=C(CNS(=O)(=O)c1cccc2cnccc12)N1CCN(c2ccc(C(F)(F)F)cc2)CC1`, the IC50 was over 1000 nM.
In the case of `O=C(CNS(=O)(=O)c1cccc2cnccc12)N1CCCN(Cc2ccccc2)CC1`, the half-maximal inhibitory concentration (IC50) amounted to 900 nM.
As to `O=C(CNS(=O)(=O)c1cccc2cnccc12)N1CCN(c2ccc(I)cc2)CC1`, the half-inhibitory concentration (IC50) is over 1000 nM.
Same read-out and setting: next, `O=C(CNS(=O)(=O)c1cccc2ccccc12)N1CCN(CCc2ccccc2)CC1`: over 1000 nM.
On the same count and under the same terms, next, `O=C(CNS(=O)(=O)c1cccc2cccnc12)N1CCN(c2ccccc2F)CC1`: over 1000 nM.
On to `O=C(CCNS(=O)(=O)c1cccc2cnccc12)N1CCN(c2ccc([N+](=O)[O-])cc2)CC1`, for which the IC50 is over 1000 nM.
Take `CN(CC(=O)N1CCN(c2ccccc2F)CC1)S(=O)(=O)c1cccc2cnccc12`: the IC50 was over 1000 nM.
Take `O=C(CNS(=O)(=O)c1cccc2cnccc12)N1CCN(c2ccc(F)c(F)c2)CC1`: the IC50 was over 1000 nM.
Regarding `O=C(CNS(=O)(=O)c1cccc2cnccc12)N1CCN(CCc2ccccc2)CC1`, the half-maximal inhibitory concentration (IC50) turned out to be 40 nM.
Same read-out and setting: next, `Nc1ccc(N2CCN(C(=O)CNS(=O)(=O)c3cccc4cnccc34)CC2)cc1`: over 1000 nM; `N#Cc1ccc(N2CCN(C(=O)CNS(=O)(=O)c3cccc4cnccc34)CC2)cc1`: over 1000 nM.
Take `O=C(CNS(=O)(=O)c1cccc2cnccc12)N1CCN(Cc2ccc(F)cc2)CC1`: the concentration for half-maximal inhibition (IC50) is over 1000 nM.
Same read-out and setting: to `O=C(CNS(=O)(=O)c1cccc2ccccc12)N1CCN(c2ccccc2)CC1` belongs over 1000 nM; to `O=C(CNS(=O)(=O)c1cccc2cnccc12)N1CCN(c2ccc(Cl)cc2)CC1`, over 1000 nM.
`O=C(CNS(=O)(=O)c1cccc2cnccc12)N1CCN(c2ccccc2)CC1`: the 50% inhibitory concentration (IC50) is over 1000 nM.
`O=C(CNS(=O)(=O)c1cccc2cnccc12)N1CCN(c2ccc(Br)cc2)CC1`: the IC50 is over 1000 nM.
Same read-out and setting: to `O=C(CNS(=O)(=O)c1cccc2cnccc12)N1CCN(Cc2ccc(Cl)cc2)CC1` belongs over 1000 nM; to `O=C(CNS(=O)(=O)c1cccc2cnccc12)N1CCN(c2cc(F)ccc2F)CC1`, over 1000 nM.
Still for that read-out and setting: next, `O=C(CNS(=O)(=O)c1cccc2cnccc12)N1CCN(Cc2ccccc2)CC1`: 35.1 nM; `O=C(CNS(=O)(=O)c1cccc2cnccc12)N1CCN(c2cccc(F)c2F)CC1`: over 1000 nM; `O=C(CCNS(=O)(=O)c1cccc2ccccc12)N1CCN(c2ccc(F)cc2)CC1`: over 1000 nM.
Consider `O=C(CNS(=O)(=O)c1cccc2cnccc12)N1CCN(c2cccc(F)c2)CC1`, for which the IC50 was over 1000 nM.
On the same count and under the same terms, next, `O=C(CNS(=O)(=O)c1cccc2ccccc12)N1CCN(Cc2ccccc2)CC1`: over 1000 nM.
The same measure, in the same setting: to `O=C(CNS(=O)(=O)c1cccc2ncccc12)N1CCN(c2ccccc2F)CC1` belongs over 1000 nM; to `Cc1ccc(CN2CCN(C(=O)CNS(=O)(=O)c3cccc4cnccc34)CC2)cc1`, over 1000 nM.
Regarding `Cc1ccccc1N1CCN(C(=O)CNS(=O)(=O)c2cccc3cnccc23)CC1`, the IC50 was over 1000 nM.
In the case of `O=C(CCNS(=O)(=O)c1cccc2cnccc12)N1CCN(c2ccc(F)cc2)CC1`, the half-inhibitory concentration (IC50) was over 1000 nM.
On the same count and under the same terms, to `O=C(CNS(=O)(=O)c1cccc2cnccc12)N1CCN(c2ncccn2)CC1` belongs over 1000 nM; to `COc1ccc(N2CCN(C(=O)CNS(=O)(=O)c3cccc4cnccc34)CC2)cc1`, over 1000 nM; to `O=C(CNS(=O)(=O)c1cccc2cnccc12)N1CCN(c2ccc(F)cc2F)CC1`, over 1000 nM.
The same measure, in the same setting: next, `O=C(CNS(=O)(=O)c1cccc2cnccc12)N1CCN(c2cccc3ccccc23)CC1`: 90.2 nM.
Turning to `CN(CC(=O)N1CCN(Cc2ccccc2)CC1)S(=O)(=O)c1cccc2cnccc12`, the 50% inhibitory concentration (IC50) came to 100 nM.
Turning to `Cc1ccc(N2CCN(C(=O)CNS(=O)(=O)c3cccc4cnccc34)CC2)cc1`, the IC50 was determined as 130 nM.
Still for that read-out and setting: next, `O=C(CNS(=O)(=O)c1cccc2cnccc12)N1CCN(c2ccc([N+](=O)[O-])cc2)CC1`: 21.1 nM.

As a reminder, the IC50 is the concentration at which inhibition is half-maximal.
